The results in this text go back to ChEMBL document CHEMBL2163251, “Synthesis and pharmacological evaluation of indolinone derivatives as novel ghrelin receptor antagonists” (Bioorg Med Chem, 2012).

Activity calls are given as the source filed them. No cut-off for these calls is given here.

For data set [1], the target named is T1, Growth hormone secretagogue receptor type 1 (Homo sapiens, UniProt Q92847). Put plainly: Antagonist activity at human GHSR1 expressed in CHO-CREluc cells after 4 hrs by Luciferase reporter assay. The format is functional, cell-based. The gist of the method: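 hGHSR1a stably cloned into CHO line carrying CRE-luciferase reporter (six CRE upstream of firefly luciferase). Cells plated in MEM with 10% dialysed FBS. Stimulation medium held 0.1 µM forskolin and 3 nM human ghrelin. Luciferase read by photon counting.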
T1 sequence (Q92847 whole entry): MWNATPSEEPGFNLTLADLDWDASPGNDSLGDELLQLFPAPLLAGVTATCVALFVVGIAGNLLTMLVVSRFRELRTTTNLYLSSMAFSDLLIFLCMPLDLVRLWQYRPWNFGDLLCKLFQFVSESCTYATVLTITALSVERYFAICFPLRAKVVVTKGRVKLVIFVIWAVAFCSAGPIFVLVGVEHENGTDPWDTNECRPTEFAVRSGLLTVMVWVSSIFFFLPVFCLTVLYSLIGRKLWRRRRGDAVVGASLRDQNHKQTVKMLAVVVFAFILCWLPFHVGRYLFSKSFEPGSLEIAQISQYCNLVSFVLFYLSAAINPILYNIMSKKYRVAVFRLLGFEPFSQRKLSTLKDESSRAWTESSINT
(A reporter such as luciferase makes a cellular process visible.)

The target in data set [2] is T1, Growth hormone secretagogue receptor type 1. The experiment in a line: Displacement of [125I]-ghrelin from human GHSR1 expressed in CHO-CREluc cells after 1 hr by scintillation counting. Type of data set: cell-based. A digest of the protocol: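 Crude membranes from CHO-CREluc-hGHSR1a cells were homogenized in TM buffer (10 mM Tris-HCl pH 7.4, 10 mM MgCl2) and spun at 40,000g. Incubated 1 h in TM buffer with 0.25% BSA and 10% dialysed FBS, 0.25 nM [125I] human ghrelin and increasing compound concentrations. Harvested on PEI-pretreated GF/B filters and washed with cold buffer. Bound radioactivity counted by scintillation.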
(Loss of bound radioactivity is the signal in a displacement assay; it reports binding, not function.)

The test system of the next data set is Mus musculus. The experiment in a line: Effect of glucose tolerance in fasted C57/BL6N mouse assessed as inhibition of glucose excursion at 30 mg/kg, po measured after 20 to 120 mins by IPGTT.
Another data set concerns P-glycoprotein. Put plainly: P-glycoprotein-mediated efflux ratio of the compound. The format is ADME. To be noted: not told.

The term IC50 denotes the point on the concentration scale where inhibition reaches its midpoint. A lower IC50 goes with higher potency. As to `CN(C)[C@@H]1CCN(CC(=O)NC2(c3ccc(Cl)c(Cl)c3)C(=O)Nc3cc(Cl)cc(Cl)c32)C1` (stereo partly drawn), in data set [1], the IC50 came to 25 nM.

In the case of `CN(C)[C@H]1CCN(CC(=O)NC2(c3ccc(Cl)c(Cl)c3)C(=O)Nc3cc(Cl)cc(Cl)c32)C1` (stereo partly drawn), the IC50 in data set [1] is 110 nM.

Broadly, the Ki is a measure of affinity in units of concentration, obtained from inhibition or displacement. With `CN1CCN(CC(=O)N[C@]2(c3ccc(Cl)cc3)C(=O)Nc3cc(Cl)c(Cl)cc32)CC1`, in data set [1], the IC50 came out at 47 nM. This molecule displayed a Ki in data set [2] of 249 nM.

Regarding `CCC1=C(C)CN(C(=O)NCCc2ccc(S(=O)(=O)NC(=O)N[C@H]3CC[C@H](C)CC3)cc2)C1=O`, in the data set with Mus musculus, the inhibition result was “Active”.

Molecule `Cc1ccc2c(c1Cl)C(NC(=O)CN1CCN(C)CC1)(c1ccc(Cl)cc1)C(=O)N2` (racemic) returned an IC50 in data set [1] of 1160 nM. This counts as single-digit micromolar.

In turn, `Cc1cc2c(cc1Cl)NC(=O)C2(NC(=O)CN1CCN(C)CC1)c1ccc(Cl)cc1` (racemic) displayed an IC50 in data set [1] of 213 nM. Moreover, the Ki in data set [2] was 392 nM.

In data set [1], `Cc1cc2c(cc1Cl)NC(=O)C2(NC(=O)CN1CCN(C)CC1)c1cccc(Cl)c1` (racemic) returned an IC50 of 1180 nM.

`Cc1cc2c(cc1Cl)NC(=O)C2(NC(=O)CN1CCN(C)CC1)c1ccccc1Cl` (racemic) came in with a half-inhibitory concentration (IC50) in data set [1] of more than 10000 nM.

`Cc1cc2c(cc1Cl)NC(=O)C2(NC(=O)CN1CCN(C)CC1)c1ccc(Cl)c(Cl)c1` (racemic) displayed an IC50 in data set [1] of 220 nM. The same molecule gave a Ki in data set [2] of more than 1000 nM.

For the molecule `Cc1cc2c(cc1Cl)NC(=O)C2(NC(=O)CN1CCN(C)CC1)c1ccc(Cl)cc1Cl` (racemic), the IC50 in data set [1] was more than 10000 nM.

For `CCN1CCN(CC(=O)NC2(c3ccc(Cl)cc3)C(=O)Nc3cc(Cl)c(C)cc32)CC1` (racemic), the IC50 in data set [1] turned out to be 129 nM. The same molecule had a Ki in data set [2] of 286 nM.

In data set [1], `Cc1cc2c(cc1Cl)NC(=O)C2(NC(=O)CN1CCNCC1)c1ccc(Cl)cc1` (racemic) returned an IC50 of more than 10000 nM.

As for `Cc1cc2c(cc1Cl)NC(=O)C2(NC(=O)CN1CCN(Cc2ccccc2)CC1)c1ccc(Cl)cc1` (racemic), in data set [1], the IC50 was more than 10000 nM.

The molecule `Cc1cc2c(cc1Cl)NC(=O)C2(NC(=O)CN1CCN(c2ccncc2)CC1)c1ccc(Cl)cc1` (racemic) returned an IC50 in data set [1] of more than 10000 nM.

Turning to `CCN1CCN(CC(=O)NC2(c3ccc(Cl)cc3)C(=O)Nc3cc(Cl)c(Cl)cc32)CC1` (racemic), in data set [1], the IC50 stood at 110 nM. In addition, in data set [2], affinity was put at a Ki of 202 nM.

Molecule `CN(C)CCN(C)CC(=O)NC1(c2ccc(Cl)cc2)C(=O)Nc2cc(Cl)c(Cl)cc21` (racemic) yielded an IC50 in data set [1] of more than 10000 nM.

`CC1CCN(CC(=O)NC2(c3ccc(Cl)cc3)C(=O)Nc3cc(Cl)c(Cl)cc32)CC1` (racemic) registered an IC50 in data set [1] of 2540 nM.

Regarding `CN1CCN(CC(=O)NC2(c3ccc(Cl)cc3)C(=O)Nc3cc(Cl)c(Cl)c(Cl)c32)CC1` (racemic), the IC50 in data set [1] is 273 nM.

In data set [1], `CN1CCN(CC(=O)NC2(c3ccc(C(C)(C)C)cc3)C(=O)Nc3cc(Cl)c(Cl)cc32)CC1` (single isomer, unassigned; (+)) had an IC50 of 1470 nM. Compared with the last molecule, the IC50 is about 5.4-fold higher.

Take `C=CCN1CCN(CC(=O)NC2(c3ccc(Cl)c(Cl)c3)C(=O)Nc3cc(Cl)cc(Cl)c32)CC1` (single isomer, unassigned; (+)): the IC50 in data set [1] amounted to 38 nM. Also, affinity in data set [2] was put at a Ki of 121 nM.

Take `CN1CCCN(CC(=O)NC2(c3ccc(Cl)c(Cl)c3)C(=O)Nc3cc(Cl)cc(Cl)c32)CC1` (single isomer, unassigned; (+)): in data set [1], the IC50 stood at 64 nM. This lies in the double-digit nanomolar range.

Take `CN(C)C1CCN(CC(=O)NC2(c3ccc(Cl)c(Cl)c3)C(=O)Nc3cc(Cl)cc(Cl)c32)CC1` (single isomer, unassigned; (+)): the IC50 in data set [1] stood at 239 nM.

On to `CCN1CCCC(CC(=O)NC2(c3ccc(Cl)c(Cl)c3)C(=O)Nc3cc(Cl)cc(Cl)c32)C1` (single isomer, unassigned; (+)), for which half-maximal inhibition in data set [1] (IC50) was put at 47 nM.

Consider `CCN1CCN(CC(=O)NC2(c3ccc(Cl)c(Cl)c3)C(=O)Nc3cc(Cl)cc(Cl)c32)CC1=O` (single isomer, unassigned; (+)), for which the IC50 in data set [1] stood at 2780 nM.

The efflux ratio is the permeability from basolateral to apical divided by that in the opposite direction, in the common usage. `CCN1CCC(CC(=O)NC2(c3ccc(Cl)c(Cl)c3)C(=O)Nc3cc(Cl)cc(Cl)c32)CC1` (single isomer, unassigned; (+)) yielded an IC50 in data set [1] of 1 nM. Also, the efflux ratio with P-glycoprotein was 58. In data set [2], this molecule displayed a Ki of 3 nM.

As for `CN1CCN(CC(=O)NC2(c3ccc(Cl)cc3)C(=O)Nc3cc(Cl)ccc32)CC1` (single isomer, unassigned; (+)), it took 140 nM to reach half-maximal inhibition in data set [1] (IC50).

Regarding `CN1CCN(CC(=O)NC2(c3ccc(Cl)cc3)C(=O)Nc3c(Cl)cc(Cl)cc32)CC1` (single isomer, unassigned; (+)), the IC50 in data set [1] is 1390 nM.

Molecule `CN1CCN(CC(=O)NC2(c3ccc(Cl)c(Cl)c3)C(=O)Nc3cc(Cl)ccc32)CC1` (single isomer, unassigned; (+)) gave an IC50 in data set [1] of 111 nM. This IC50 lies about 13-fold lower than the previous one.

For `CN1CCN(CC(=O)NC2(c3ccc(Cl)cc3)C(=O)Nc3cc(Cl)cc(Cl)c32)CC1` (single isomer, unassigned; (+)), in data set [1], the IC50 was 72 nM. Moreover, the Ki in data set [2] was 44 nM.

On to `CN1CCN(CC(=O)NC2(c3ccc(Cl)c(Cl)c3)C(=O)Nc3cc(Cl)cc(Cl)c32)CC1` (single isomer, unassigned; (+)), for which the IC50 in data set [1] was found to be 24 nM.

In turn, `COc1ccc(C2(NC(=O)CN3CCN(C)CC3)C(=O)Nc3cc(Cl)c(Cl)cc32)cc1` (single isomer, unassigned; (+)) had an IC50 in data set [1] of 700 nM. Compared with the last molecule, the IC50 is about 29-fold higher.

In data set [1], `Cc1cc2c(cc1Cl)C(NC(=O)CN1CCN(C)CC1)(c1ccc(Cl)cc1)C(=O)N2` (single isomer, unassigned; (+)) displayed an IC50 of 251 nM. Compared with the last molecule, the IC50 is about 2.8-fold lower.

`COc1ccc(C2(NC(=O)CN3CCN(C)CC3)C(=O)Nc3cc(Cl)c(C)cc32)cc1` (single isomer, unassigned; (+)): in data set [1], the IC50 turned out to be 525 nM.

The molecule `CN1CCN(CC(=O)NC2(c3ccc(Cl)cc3)C(=O)Nc3cc(Cl)c(Cl)cc32)CC1` (single isomer, unassigned; (-)) gave an IC50 in data set [1] of more than 10000 nM.
